Data taken from ChEMBL document CHEMBL4390639, “Design, Synthesis, and Biological Evaluation of Novel Allosteric Protein Disulfide Isomerase Inhibitors” (J Med Chem, 2019).
Calls of active or inactive are those of the source. No cut-off for these calls is given here.

Columns and labels:
A 172 = test: Induction of morphological changes in human A172 cells assessed as necroptotic cell death at 20 uM measured after 48 hrs by Giemsa-staining based microscopic analysis; assay type: functional
U-87 MG [1] = test: Up regulation of HSPA1B gene expression in human U87MG cells at 16 uM incubated for 4 hrs followed by bromouridine addition during last 30 mins of incubation by TRIzol-reagent based Bru-Seq analysis relative to control; assay type: functional, U-87MG ATCC
In short: (§1)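 U87MG cells exposed to compound or DMSO vehicle for 4 h, with 2 mM bromouridine added for the final 30 min. Total RNA isolated with TRIzol; Bru-labelled nascent RNA captured on anti-BrdU antibody-conjugated magnetic beads and sequenced. Transcript abundance expressed as RPKM relative to DMSO. Experiment performed once.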

U-87 MG [2] = test: Up regulation of AKR1C1 gene expression in human U87MG cells at 16 uM incubated for 4 hrs followed by bromouridine addition during last 30 mins of incubation by TRIzol-reagent based Bru-Seq analysis relative to control; assay type: functional, U-87MG ATCC; in short: as §1
U-87 MG [3] = test: Up regulation of VEGFD gene expression in human U87MG cells at 16 uM incubated for 4 hrs followed by bromouridine addition during last 30 mins of incubation by TRIzol-reagent based Bru-Seq analysis relative to control; assay type: functional, U-87MG ATCC
U-87 MG [4] = test: Up regulation of TXNRD1 gene expression in human U87MG cells at 16 uM incubated for 4 hrs followed by bromouridine addition during last 30 mins of incubation by TRIzol-reagent based Bru-Seq analysis relative to control; assay type: functional, U-87MG ATCC
U-87 MG [5] = test: Up regulation of KCNE4 gene expression in human U87MG cells at 16 uM incubated for 4 hrs followed by bromouridine addition during last 30 mins of incubation by TRIzol-reagent based Bru-Seq analysis relative to control; assay type: functional, U-87MG ATCC; in short: as §1
U-87 MG [6] = test: Up regulation of HSPH1 gene expression in human U87MG cells at 16 uM incubated for 4 hrs followed by bromouridine addition during last 30 mins of incubation by TRIzol-reagent based Bru-Seq analysis relative to control; assay type: functional, U-87MG ATCC; in short: as §1
U-87 MG [7] = test: Up regulation of AC087672.3 gene expression in human U87MG cells at 16 uM incubated for 4 hrs followed by bromouridine addition during last 30 mins of incubation by TRIzol-reagent based Bru-Seq analysis relative to control; assay type: functional, U-87MG ATCC; in short: as §1
U-87 MG [8] = test: Up regulation of BCO2 gene expression in human U87MG cells at 16 uM incubated for 4 hrs followed by bromouridine addition during last 30 mins of incubation by TRIzol-reagent based Bru-Seq analysis relative to control; assay type: functional, U-87MG ATCC; in short: as §1
U-87 MG [9] = test: Up regulation of GCLC gene expression in human U87MG cells at 16 uM incubated for 4 hrs followed by bromouridine addition during last 30 mins of incubation by TRIzol-reagent based Bru-Seq analysis relative to control; assay type: functional, U-87MG ATCC; in short: as §1
U-87 MG [10] = test: Down regulation of AC006206.2 gene expression in human U87MG cells at 16 uM incubated for 4 hrs followed by bromouridine addition during last 30 mins of incubation by TRIzol-reagent based Bru-Seq analysis relative to control; assay type: functional, U-87MG ATCC; in short: as §1
U-87 MG [11] = test: Down regulation of HLA-DQB1 gene expression in human U87MG cells at 16 uM incubated for 4 hrs followed by bromouridine addition during last 30 mins of incubation by TRIzol-reagent based Bru-Seq analysis relative to control; assay type: functional, U-87MG ATCC; in short: as §1
U-87 MG [12] = test: Down regulation of CTGF gene expression in human U87MG cells at 16 uM incubated for 4 hrs followed by bromouridine addition during last 30 mins of incubation by TRIzol-reagent based Bru-Seq analysis relative to control; assay type: functional, U-87MG ATCC
U-87 MG [13] = test: Down regulation of KCTD4 gene expression in human U87MG cells at 16 uM incubated for 4 hrs followed by bromouridine addition during last 30 mins of incubation by TRIzol-reagent based Bru-Seq analysis relative to control; assay type: functional, U-87MG ATCC
U-87 MG [14] = test: Down regulation of E2F1 gene expression in human U87MG cells at 16 uM incubated for 4 hrs followed by bromouridine addition during last 30 mins of incubation by TRIzol-reagent based Bru-Seq analysis; assay type: functional, cell-based; details: U-87MG ATCC
U-87 MG [15] = test: Up regulation of CHAC1 gene expression in human U87MG cells at 10 uM incubated for 4 hrs followed by bromouridine addition during last 30 mins of incubation by TRIzol-reagent based Bru-Seq analysis relative to control; assay type: functional, U-87MG ATCC; in short: as §1
U-87 MG [16] = test: Up regulation of MMP1 gene expression in human U87MG cells at 10 uM incubated for 4 hrs followed by bromouridine addition during last 30 mins of incubation by TRIzol-reagent based Bru-Seq analysis relative to control; assay type: functional, U-87MG ATCC; in short: as §1
U-87 MG [17] = test: Up regulation of ALOXE3 gene expression in human U87MG cells at 10 uM incubated for 4 hrs followed by bromouridine addition during last 30 mins of incubation by TRIzol-reagent based Bru-Seq analysis relative to control; assay type: functional, U-87MG ATCC; in short: as §1
U-87 MG [18] = test: Up regulation of PSAT1 gene expression in human U87MG cells at 10 uM incubated for 4 hrs followed by bromouridine addition during last 30 mins of incubation by TRIzol-reagent based Bru-Seq analysis relative to control; assay type: functional, U-87MG ATCC; in short: as §1
U-87 MG [19] = test: Up regulation of NGF gene expression in human U87MG cells at 10 uM incubated for 4 hrs followed by bromouridine addition during last 30 mins of incubation by TRIzol-reagent based Bru-Seq analysis relative to control; assay type: functional, U-87MG ATCC; in short: as §1
U-87 MG [20] = test: Up regulation of GCNT3 gene expression in human U87MG cells at 10 uM incubated for 4 hrs followed by bromouridine addition during last 30 mins of incubation by TRIzol-reagent based Bru-Seq analysis relative to control; assay type: functional, U-87MG ATCC; in short: as §1
U-87 MG [21] = test: Up regulation of HSPA4L gene expression in human U87MG cells at 10 uM incubated for 4 hrs followed by bromouridine addition during last 30 mins of incubation by TRIzol-reagent based Bru-Seq analysis relative to control; assay type: functional, U-87MG ATCC; in short: as §1
U-87 MG [22] = test: Down regulation of CTHRC1 gene expression in human U87MG cells at 10 uM incubated for 4 hrs followed by bromouridine addition during last 30 mins of incubation by TRIzol-reagent based Bru-Seq analysis relative to control; assay type: functional, U-87MG ATCC
U-87 MG [23] = test: Down regulation of FKBP7 gene expression in human U87MG cells at 10 uM incubated for 4 hrs followed by bromouridine addition during last 30 mins of incubation by TRIzol-reagent based Bru-Seq analysis relative to control; assay type: functional, U-87MG ATCC
U-87 MG [24] = test: Down regulation of DUT gene expression in human U87MG cells at 10 uM incubated for 4 hrs followed by bromouridine addition during last 30 mins of incubation by TRIzol-reagent based Bru-Seq analysis relative to control; assay type: functional, U-87MG ATCC
U-87 MG [25] = test: Down regulation of CCNA2 gene expression in human U87MG cells at 10 uM incubated for 4 hrs followed by bromouridine addition during last 30 mins of incubation by TRIzol-reagent based Bru-Seq analysis relative to control; assay type: functional, U-87MG ATCC
U-87 MG [26] = test: Down regulation of RAD51 gene expression in human U87MG cells at 10 uM incubated for 4 hrs followed by bromouridine addition during last 30 mins of incubation by TRIzol-reagent based Bru-Seq analysis; assay type: functional, cell-based; details: U-87MG ATCC
In short: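 Nascent transcription (Bru-seq) in U87MG cells: treatment at 10 μM for 4 h, with 2 mM bromouridine added for the final 30 min. Total RNA isolated with TRIzol; Bru-labelled RNA captured using anti-BrdU antibody on magnetic beads, then sequenced. Transcript traces reported as RPKM compared with DMSO-treated cells. Single experiment.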

Q: What does the source list for `COC(=O)c1cccc(/C=C/C(=O)c2cccc(O)c2)c1`?
A: Activity (A 172): Active; fold change (FC) (U-87 MG [1]): 10.2; fold change (FC) (U-87 MG [2]): 8.1; fold change (FC) (U-87 MG [3]): 6.2; fold change (FC) (U-87 MG [4]): 5.4; fold change (FC) (U-87 MG [5]): 5.1; fold change (FC) (U-87 MG [6]): 5; fold change (FC) (U-87 MG [7]): 3.8; fold change (FC) (U-87 MG [8]): 1.9; fold change (FC) (U-87 MG [9]): 1.9; fold change (FC) (U-87 MG [10]): 3.9; fold change (FC) (U-87 MG [11]): 3.7; fold change (FC) (U-87 MG [12]): 3.1; fold change (FC) (U-87 MG [13]): 3; Activity (U-87 MG [14]): Active

Q: Which results are given for `CCCCCN(CCCCC)S(=O)(=O)c1ccc(C(=O)/C=C/c2cccc(C#N)c2)cc1`?
A: fold change (FC) (U-87 MG [15]): 40.9; fold change (FC) (U-87 MG [16]): 32.1; fold change (FC) (U-87 MG [17]): 17; fold change (FC) (U-87 MG [18]): 11.7; fold change (FC) (U-87 MG [19]): 10; fold change (FC) (U-87 MG [20]): 10; fold change (FC) (U-87 MG [21]): 8.6; fold change (FC) (U-87 MG [22]): 2.4; fold change (FC) (U-87 MG [23]): 2.4; fold change (FC) (U-87 MG [24]): 2.3; fold change (FC) (U-87 MG [25]): 2.3; Activity (U-87 MG [26]): Active
